From PubChem BioAssay AID651942 (The Scripps Research Institute Molecular Screening Center, 2012)
pIC50: −log10 of the molar value. The source made the active and inactive calls.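 Rule for the calls: active = inhibitor of the AddAB recombination enzyme whose half-maximal inhibitory concentration is at or below 10 µM; inactive = half-maximal inhibitory concentration above 10 µM.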

Tested on: E. coli V3065 expressing H. pylori AddAB, T4 phage, OD growth
Assay: growth inhibition of T4-infected E. coli expressing H. pylori AddAB, late-stage follow-up, AddAB inhibitor project, absorbance, E. coli V3065, powder samples, round 2 (AID 651942)
Procedure, shortened: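 System: E. coli V3065 carrying H. pylori addAB+ | Buffer or medium: Cation Mueller Hinton broth | Compound dosing: 10-point threefold series from 118.6 µM | Timing: 60 min preincubation, 18 h post-infection, 37 °C | Technique: Optical density at 600 nm as bacterial growth measure | Benchmarks: Ciprofloxacin reference | Replication: Each compound tested in triplicate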

SMILES | pIC50 | IC50
CCn1cc(C(=O)O)c(=O)c2cnc(N3CCN(C(=S)Nc4ccc(Cl)cc4)CC3)nc21 | 5.19 | 
CCn1cc(C(=O)O)c(=O)c2cnc(N3CCN(C(=S)Nc4ccccc4OC)CC3)nc21 |  | 30.6 µM (inactive)
CCn1cc(C(=O)O)c(=O)c2cnc(N3CCN(C(=S)Nc4cccc(C(F)(F)F)c4)CC3)nc21 | 5.99 | 
CCn1cc(C(=O)O)c(=O)c2cnc(N3CCN(C(=S)NCc4ccccc4)CC3)nc21 |  | 29.4 µM (inactive)
CCn1cc(C(=O)O)c(=O)c2cnc(N3CCN(C(=S)NC(=O)c4cccc(C)c4)CC3)nc21 |  | 19 µM (inactive)
CCn1cc(C(=O)O)c(=O)c2cnc(N3CCN(C(=S)Nc4ccccc4F)CC3)nc21 | 5.12 | 
